The source of these data is ChEMBL document CHEMBL1147976 (Eur J Med Chem, 2007).

For data set [1], the system named is Leishmania infantum. Nature of the data set: Antipromastigote activity against Leishmania infantum. In kind it is functional, organism-based. In outline:
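L. infantum MHOM/FR/78/LEM75 late log-phase promastigotes in phenol-red-free RPMI with 12% foetal calf serum and 10% Alamar Blue. Concentration range added to duplicate cultures, final DMSO below 5%. Incubated 48 h at 25 C. Alamar Blue reduction read by absorbance at 570 and 630 nm. IC50 = concentration giving 50% reduction of Alamar Blue versus control.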

Data set [2] has as its system Leishmania infantum. Nature of the data set: Antiamastigote activity against Leishmania infantum. The class given is functional, organism-based.
Data set [3] is described as follows: Binding affinity to DNA by DNA-methyl green bioassay. Set-up: species or system Homo sapiens. In outline:
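Absorbance at 630 nm read at start and after 24 h dark at room temperature. Readings corrected for initial value, normalized to untreated complex. IC50 = 50% drop in DNA-related absorbance.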

Data set [4] has as its system THP-1. The experiment in a line: Cytotoxicity against human THP1 cells. The class given is cell-based. In outline:
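Late log-phase human monocytes in RPMI with 10% Alamar Blue and 10% foetal calf serum. Concentration range in duplicate cultures, final DMSO below 5%. Incubated 72 h at 37 C, 5% CO2. Alamar Blue reduction measured as absorbance at 570 and 630 nm. IC50 based on reduction relative to control culture.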

The nature of data set [5]: Toxicity in human macrophages. In kind it is cell-based. To be noted: macrophage.

The IC50 is the point on the concentration scale where inhibition reaches its midpoint. Read a high IC50 as weaker potency. Take `O=C(Nc1ccc2cc3ccc(NC(=O)c4ccc(F)cc4)cc3nc2c1)c1ccc(F)cc1`: the IC50 is 1.7 µM in data set [1], 0.03 µM in data set [2], more than 250 µM in data set [3] and 0.77 µM in data set [4].
Taken in the same sequence, the figures for `CC(=O)Nc1ccc2cc3ccc(NC(=O)c4ccc(F)cc4)cc3nc2c1` were 133 µM, 0.67 µM, more than 250 µM and 1.1 µM.
In the same order, the values of `Nc1ccc2cc3ccc(N)cc3nc2c1` [PROFLAVINE] are 1.3 µM, 0.12 µM, more than 250 µM and 2.21 µM.
In the same order, the values of `CCC(=O)Nc1ccc2cc3ccc(NC(=O)CC)cc3nc2c1` are 160 µM, 7.7 µM, 171 µM and 23.2 µM.
`CC(=O)Nc1ccc2cc3ccc(NC(=O)c4ccccc4)cc3nc2c1`: the figures for the IC50 in data set [1], in data set [3] and in data set [4] were 186 µM, more than 250 µM and 5.4 µM, respectively. The Activity result in data set [5] was “Toxic”.
Turning to `O=C(Nc1ccc2cc3ccc(NC(=O)c4ccc(Cl)cc4)cc3nc2c1)c1ccc(Cl)cc1`, the IC50 in data set [1] was 0.11 µM; in data set [2], 0.2 µM; in data set [3] it was more than 250 µM; in data set [4], 2.49 µM.
Consider `C[C@@H]1[C@H](O)[C@@H](C)/C=C/C=C/C=C/C=C/C=C/C=C/C=C/[C@H](O[C@@H]2O[C@H](C)[C@@H](O)[C@H](N)[C@@H]2O)C[C@@H]2O[C@](O)(C[C@@H](O)C[C@@H](O)[C@H](O)CC[C@@H](O)C[C@@H](O)CC(=O)O[C@H]1C)C[C@H](O)[C@H]2C(=O)O` [AMPHOTERICIN B], for which the IC50 in data set [1] was determined as 0.38 µM; in data set [2] it was 0.14 µM; in data set [4] it was 154 µM.
Regarding `COc1ccc(C(=O)Nc2ccc3cc4ccc(NC(=O)c5ccc(OC)cc5)cc4nc3c2)cc1`, the IC50 in data set [1] was 4.8 µM; in data set [2], 1.1 µM; in data set [3], more than 250 µM; in data set [4], 13.4 µM.
Consider `COc1ccc(C(=O)Nc2ccc3cc4ccc(NC(C)=O)cc4nc3c2)cc1OC`, for which the IC50 in data set [1] was 203 µM; in data set [2] it was 1.3 µM; in data set [3] it was more than 250 µM; in data set [4], 2.1 µM.
On to `CC(=O)Nc1ccc2cc3ccc(NC(C)=O)cc3nc2c1`, for which the IC50 was 342 µM in data set [1], 4.5 µM in data set [2], more than 250 µM in data set [3] and 738 µM in data set [4].
In the same order, the values of `O=C(Nc1ccc2cc3ccc(NC(=O)c4ccccc4)cc3nc2c1)c1ccccc1` are 4.31 µM, 1.1 µM, more than 250 µM and 110 µM.
In the same order, the values of `CC(=O)Nc1ccc2cc3ccc(NC(=O)c4ccc(Cl)cc4)cc3nc2c1` are 11.5 µM, 2.9 µM, more than 250 µM and 1.9 µM.
In the case of `CCCC(=O)Nc1ccc2cc3ccc(NC(=O)CCC)cc3nc2c1`, the IC50 in data set [1] was found to be 46.7 µM; in data set [2] it was 12.8 µM; in data set [3], 102 µM; in data set [4] it was 18.9 µM.
Turning to `COc1cccc2c1C(=O)c1c(O)c3c(c(O)c1C2=O)C[C@@](O)(C(=O)CO)C[C@@H]3O[C@H]1C[C@H](N)[C@H](O)[C@H](C)O1` [DOXORUBICIN], the IC50 in data set [3] came to 1.38 µM.
Consider `CC(=O)Nc1ccc2cc3ccc(N)cc3nc2c1`, for which the IC50 in data set [1] is 90.8 µM; in data set [3] it was 59.1 µM; in data set [4], 4.7 µM. Also, in data set [5], the Activity entry is on record as “Toxic”.
With `COc1ccc(C(=O)Nc2ccc3cc4ccc(NC(=O)c5ccc(OC)c(OC)c5)cc4nc3c2)cc1OC`, the IC50 in data set [1] is 16.1 µM; in data set [2] it was 0.8 µM; in data set [3], more than 250 µM; in data set [4], 26.8 µM.
As for `COc1ccc(C(=O)Nc2ccc3cc4ccc(NC(C)=O)cc4nc3c2)cc1`, the IC50 is 86.9 µM in data set [1], more than 250 µM in data set [3] and 1.76 µM in data set [4]. In data set [5], the Activity result was “Toxic”.
